Assay results reported in ChEMBL document CHEMBL3259767, “Design, synthesis and biological evaluation of Pontin ATPase inhibitors through a molecular docking approach” (Bioorg Med Chem Lett, 2014).
Activity calls are given as the source filed them. The rule behind the calls is not given here.

Tests used:
HL-60 [1] = assay: Induction of apoptosis in human HL60 cells assessed as caspase 3 activity measured as cleavage of DEVD at 5 uM after 24 hrs by FACS analysis relative to control; type: functional
Outline: (§1)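 Caspase 3 activity was read in HL60 cells after 24 or 48 h treatment at 5–50 µM, with doxorubicin 1 µM as positive control. Activity is expressed relative to untreated HL60, set at 100.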

HL-60 [2] = assay: Induction of necrosis in human HL60 cells assessed as LDH release at >20 uM after 24 hrs; type: functional, cell-based
Outline: (§2)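 Necrosis marker: LDH released into the culture medium and total LDH were measured in HL60 cells after 24 or 48 h treatment at 5–50 µM, with doxorubicin 1 µM as control.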

KB [3] = assay: Antiproliferative activity against human KB cells at 10 uM after 72 hrs; type: functional, cell-based
Outline: (§3)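 Cells exposed to compound for 72 h. IC50 values come from KB and HL60 cells. Single-point screening was run at 10^-5 M.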

HCT-116 = assay: Antiproliferative activity against human HCT116 cells at 10 uM after 72 hrs; type: functional, cell-based; outline: as §3
HL-60 [4] = assay: Cell cycle arrest in human HL60 cells assessed as accumulation at S phase at 20 uM after 24 hrs by propidium iodide-based flow cytometry (reference value: 48.7 %); type: functional
Outline: (§4)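 HL60 cells were treated for 24 h at 5, 20 or 50 µM, with doxorubicin 50 nM as control. DNA was stained with propidium iodide and analysed by flow cytometry. Results are the percentage of cells in subG1, G0/G1, S and G2/M.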

HL-60 [5] = assay: Induction of apoptosis in human HL60 cells assessed as caspase 3 activity measured as cleavage of DEVD at 5 uM after 48 hrs by FACS analysis relative to control; type: functional; outline: as §1
HL-60 [6] = assay: Induction of apoptosis in human HL60 cells after 24 to 48 hrs by FACS analysis; type: functional, cell-based
Outline: (§5)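 HL60 cells were labelled with annexin and 7-AAD after 24 or 48 h exposure at 5, 20 or 50 µM, with doxorubicin 100 nM as reference. FACS sorted cells into intact, early apoptotic, late apoptotic and necrotic fractions, given as percentages.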

HL-60 [7] = assay: Induction of apoptosis in human HL60 cells assessed as caspase 3 activity measured as cleavage of DEVD at 50 uM after 48 hrs by FACS analysis relative to control; type: functional; outline: as §1
HL-60 [8] = assay: Cell cycle arrest in human HL60 cells assessed as accumulation at G2/M phase at 50 uM after 24 hrs by propidium iodide-based flow cytometry (reference value: 2.5 %); type: functional; outline: as §4
HL-60 [9] = assay: Cell cycle arrest in human HL60 cells assessed as accumulation at subG1 phase at 20 uM after 24 hrs by propidium iodide-based flow cytometry (reference value: 1.2 %); type: functional; outline: as §4
HL-60 [10] = assay: Induction of apoptosis in human HL60 cells assessed as caspase 3 activity measured as cleavage of DEVD at 50 uM after 24 hrs by FACS analysis relative to control; type: functional; outline: as §1
HL-60 [11] = assay: Cell cycle arrest in human HL60 cells assessed as accumulation at G0/G1 phase at 20 uM after 24 hrs by propidium iodide-based flow cytometry (reference value: 47.6 %); type: functional; outline: as §4
HL-60 [12] = assay: Cell cycle arrest in human HL60 cells assessed as accumulation at G2/M phase at 5 uM after 24 hrs by propidium iodide-based flow cytometry (reference value: 2.5 %); type: functional; outline: as §4
HL-60 [13] = assay: Cell cycle arrest in human HL60 cells assessed as accumulation at G0/G1 phase at 50 uM after 24 hrs by propidium iodide-based flow cytometry (reference value: 47.6 %); type: functional; outline: as §4
HL-60 [14] = assay: Induction of apoptosis in human HL60 cells assessed as caspase 3 activity measured as cleavage of DEVD at 10 uM after 48 hrs by FACS analysis relative to control; type: functional; outline: as §1
HL-60 [15] = assay: Cell cycle arrest in human HL60 cells assessed as accumulation at G0/G1 phase at 5 uM after 24 hrs by propidium iodide-based flow cytometry (reference value: 47.6 %); type: functional; outline: as §4
HL-60 [16] = assay: Antiproliferative activity against human HL60 cells at 10 uM after 72 hrs; type: functional, cell-based; outline: as §3
HL-60 [17] = assay: Antiproliferative activity against human HL60 cells after 72 hrs; type: functional, cell-based; settings: HL-60, 72 h; outline: as §3
HL-60 [18] = assay: Induction of apoptosis in human HL60 cells assessed as caspase 3 activity measured as cleavage of DEVD at 20 uM after 24 hrs by FACS analysis relative to control; type: functional; outline: as §1
HL-60 [19] = assay: Cell cycle arrest in human HL60 cells assessed as accumulation at subG1 phase after 24 hrs by propidium iodide-based flow cytometry; type: functional; outline: as §4
HL-60 [20] = assay: Cell cycle arrest in human HL60 cells assessed as accumulation at S phase at 50 uM after 24 hrs by propidium iodide-based flow cytometry (reference value: 48.7 %); type: functional; outline: as §4
HL-60 [21] = assay: Cell cycle arrest in human HL60 cells assessed as accumulation at subG1 phase at 50 uM after 24 hrs by propidium iodide-based flow cytometry (reference value: 1.2 %); type: functional; outline: as §4
HL-60 [22] = assay: Induction of necrosis in human HL60 cells assessed as decrease in total LDH after 48 hrs; type: functional, cell-based; outline: as §2
HL-60 [23] = assay: Cell cycle arrest in human HL60 cells assessed as accumulation at S phase at 5 uM after 24 hrs by propidium iodide-based flow cytometry (reference value: 48.7 %); type: functional; outline: as §4
HL-60 [24] = assay: Induction of apoptosis in human HL60 cells assessed as caspase 3 activity measured as cleavage of DEVD after 24 to 48 hrs by FACS analysis relative to control; type: functional, cell-based; outline: as §1
HL-60 [25] = assay: Induction of apoptosis in human HL60 cells at 50 uM after 24 hrs by FACS analysis relative to control; type: functional; outline: as §5
MCF7 = assay: Antiproliferative activity against human MCF7 cells at 10 uM after 72 hrs; type: functional, cell-based; outline: as §3
HL-60 [26] = assay: Induction of apoptosis in human HL60 cells at 20 uM after 24 hrs by FACS analysis; type: functional, cell-based; outline: as §5
HL-60 [27] = assay: Cell cycle arrest in human HL60 cells assessed as accumulation at subG1 phase at 5 uM after 24 hrs by propidium iodide-based flow cytometry (reference value: 1.2 %); type: functional; outline: as §4
KB [28] = assay: Antiproliferative activity against human KB cells after 72 hrs; type: functional, cell-based; outline: as §3
HL-60 [29] = assay: Induction of apoptosis in human HL60 cells assessed as caspase 3 activity measured as cleavage of DEVD at 20 uM after 48 hrs by FACS analysis relative to control; type: functional; outline: as §1
[30] = Antiproliferative activity against human EPC cells after 72 hrs; type: cell-based
HL-60 [31] = assay: Cell cycle arrest in human HL60 cells assessed as accumulation at G2/M phase at 20 uM after 24 hrs by propidium iodide-based flow cytometry (reference value: 2.5 %); type: functional; outline: as §4
HL-60 [32] = assay: Induction of apoptosis in human HL60 cells at 20 uM after 48 hrs by FACS analysis; type: functional, cell-based; outline: as §5
HL-60 [33] = assay: Induction of apoptosis in human HL60 cells assessed as caspase 3 activity measured as cleavage of DEVD at 10 uM after 24 hrs by FACS analysis relative to control; type: functional; outline: as §1
[34] = molecular target: RuvB-like 1 (Homo sapiens) (UniProt Q9Y265); assay: Inhibition of human recombinant his-tagged pontin expressed in Escherichia coli BL21 assessed as reduction in inorganic phosphate release at 100 uM after 10 mins by malachite green-based colorimetric assay
RuvB-like 1 (Homo sapiens), sequence (Q9Y265 whole entry): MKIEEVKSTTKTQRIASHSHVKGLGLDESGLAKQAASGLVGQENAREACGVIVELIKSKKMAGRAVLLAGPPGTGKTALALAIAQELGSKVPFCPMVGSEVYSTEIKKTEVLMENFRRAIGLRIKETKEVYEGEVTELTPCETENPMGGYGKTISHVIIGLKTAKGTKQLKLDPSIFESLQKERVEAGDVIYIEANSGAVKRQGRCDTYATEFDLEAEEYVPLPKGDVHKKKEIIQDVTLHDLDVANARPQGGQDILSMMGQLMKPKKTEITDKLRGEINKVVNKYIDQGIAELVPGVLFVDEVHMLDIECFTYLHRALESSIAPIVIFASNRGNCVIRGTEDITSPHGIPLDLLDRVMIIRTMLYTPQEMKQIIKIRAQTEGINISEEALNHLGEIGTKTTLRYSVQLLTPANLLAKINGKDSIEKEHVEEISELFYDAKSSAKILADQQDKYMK
Outline: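 Pontin ATPase activity was measured as inorganic phosphate release by malachite green assay, with compounds tested at 100 µM.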

HL-60 [35] = assay: Induction of necrosis in human HL60 cells assessed as decrease in total LDH at 1 uM after 48 hrs; type: functional, cell-based; outline: as §2

In the case of N[C@@H](Cc1c[nH]c2ccccc12)C(=O)Nc1ccc(-c2c(O)c(-c3ccccc3)c[nH]c2=O)cc1, the Activity (HL-60 [1]) is reported as 116%, the Activity (HL-60 [2]) is reported as “Active” and the Activity (KB [3]) is reported as “Active”. The Activity (HCT-116) was “Active”, the Activity (HL-60 [4]) was 34.4% and the Activity (HL-60 [5]) was 119%. For the same molecule, the Activity (HL-60 [6]) was “Dose-dependent effect”, the Activity (HL-60 [7]) was 169% and the Activity (HL-60 [8]) was 1.3%. The Activity (HL-60 [9]) was 10.9%, the Activity (HL-60 [10]) was 306% and the Activity (HL-60 [11]) was 46.8%. The Activity (HL-60 [12]) was 4.3%, the Activity (HL-60 [13]) was 14.7% and the Activity (HL-60 [14]) was 131%. For the same molecule, the Activity (HL-60 [15]) was 48.3%, the Activity (HL-60 [16]) was “Active” and the IC50 (HL-60 [17]) was 15 µM. The Activity (HL-60 [18]) was 134%, the Activity (HL-60 [19]) was “Dose-dependent effect” and the Activity (HL-60 [20]) was 14.6%. The Activity (HL-60 [21]) was 69.5%, the Activity (HL-60 [22]) was “Dose-dependent effect” and the Activity (HL-60 [23]) was 44.7%. For the same molecule, the Activity (HL-60 [24]) was “Dose-dependent effect”, the Activity (HL-60 [25]) was 95% and the Activity (MCF7) was “Active”. For the same molecule, the Activity (HL-60 [26]) was “Active”, the Activity (HL-60 [27]) was 2.7% and the IC50 (KB [28]) was 9 µM. It also gave an Activity (HL-60 [29]) of 247%, an IC50 [30] of 25 µM and an Activity (HL-60 [31]) of 8%. The Activity (HL-60 [32]) was “Active”, the Activity (HL-60 [33]) was 111% and the inhibition [34] was “Active”.
For O=C(O)[C@H](Cc1c[nH]c2ccccc12)NCc1ccc(-c2c(O)c3ccccc3[nH]c2=O)cc1, the Activity (KB [3]) was “inactive”, the Activity (HCT-116) was “inactive” and the Activity (HL-60 [16]) was “inactive”. The Activity (MCF7) was “inactive” and the inhibition [34] was “inactive”.
In the case of N[C@@H](Cc1c[nH]c2ccccc12)C(=O)Nc1ccc(-c2c(O)c3ccccc3[nH]c2=O)cc1, the Activity (KB [3]) is reported as “inactive”, the Activity (HCT-116) is reported as “inactive” and the Activity (HL-60 [16]) is reported as “inactive”. For the same molecule, the Activity (MCF7) was “inactive”.
With O=C(O)[C@@H](Cc1c[nH]c2ccccc12)NCc1ccc(-c2c(O)c3ccccc3[nH]c2=O)cc1 the Activity (KB [3]) was “inactive”, the Activity (HCT-116) was “inactive” and the Activity (HL-60 [16]) was “inactive”. For the same molecule, the Activity (MCF7) was “inactive” and the inhibition [34] was “inactive”.
In the case of COc1cccc2c1C(=O)c1c(O)c3c(c(O)c1C2=O)C[C@@](O)(C(=O)CO)C[C@@H]3O[C@H]1C[C@H](N)[C@H](O)[C@H](C)O1, the Activity (HL-60 [35]) is reported as “Active”.
